Source: ChEMBL document CHEMBL1221273, “Addressing time-dependent CYP 3A4 inhibition observed in a novel series of substituted amino propanamide renin inhibitors, a case study” (Bioorg Med Chem Lett, 2010)

Columns and labels:
[1] = target: T1, CYP3A4 (Homo sapiens, UniProt P08684); assay: Ratio of IC50 for human CYP3A4 without preincubation to IC50 for human CYP3A4 preincubated for 30 mins; conditions: read-out: Ratio IC50
How it was run: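 Human liver microsomes (0.25 mg/mL) were preincubated 0 or 30 min at 37 °C with compound (0.03–200 µM) and 1 mM NADPH in 125 mM phosphate buffer. Testosterone (500 µM) was then added for 15 min at 37 °C. Reactions were quenched with acetonitrile and 6β-hydroxytestosterone was measured by HPLC-MS/MS. IC50s were determined under each condition, and the shift is the ratio of the 0-min to the 30-min IC50.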

[2] = Half life in Beagle dog at 3 mg/kg, po; assay type: ADME, organism-based, Canis lupus familiaris; design: dose 3 mg/kg, route oral; conditions: in vivo
[3] = Intrinsic clearance in human liver microsome; assay type: ADME; conditions: liver microsomes
How it was run: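 Compound (1 µM) was incubated at 37 °C with human liver microsomes (1 mg/mL) and an NADPH regenerating system in 125 mM phosphate buffer. Samples were quenched with acetonitrile at 2, 5, 10, 20, 45 and 75 min and parent loss was followed by HPLC-MS/MS. CLint was calculated from the initial elimination rate constant.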

[4] = tested on: Rattus norvegicus; assay: Antihypertensive activity in double transgenic rat hypertensive model assessed as reduction in blood pressure at 1 mg/kg, po; assay type: functional
[5] = tested on: Rattus norvegicus; assay: Antihypertensive activity in double transgenic rat hypertensive model assessed as time required to reduce blood pressure at 1 mg/kg, po; assay type: functional
[6] = target: T2, Cytochrome P450 3A4 (Homo sapiens, UniProt P08684); assay: Inhibition of CYP3A4 in human liver microsome preincubated for 30 mins; assay type: ADME, microsomes
T2 sequence (P08684 whole entry): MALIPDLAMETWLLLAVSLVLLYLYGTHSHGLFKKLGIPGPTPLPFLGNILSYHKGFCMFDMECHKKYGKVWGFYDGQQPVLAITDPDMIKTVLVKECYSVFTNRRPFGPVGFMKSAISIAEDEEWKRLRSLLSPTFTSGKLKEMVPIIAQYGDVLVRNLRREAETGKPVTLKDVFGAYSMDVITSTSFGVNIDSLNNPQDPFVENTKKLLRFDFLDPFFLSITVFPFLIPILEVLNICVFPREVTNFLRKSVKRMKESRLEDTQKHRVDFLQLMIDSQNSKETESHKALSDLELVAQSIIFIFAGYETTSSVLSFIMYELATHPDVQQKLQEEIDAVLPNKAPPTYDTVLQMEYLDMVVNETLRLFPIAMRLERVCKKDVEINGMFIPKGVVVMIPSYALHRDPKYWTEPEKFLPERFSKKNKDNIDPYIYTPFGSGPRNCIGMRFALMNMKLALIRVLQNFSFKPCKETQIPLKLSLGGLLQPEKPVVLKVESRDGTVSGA
How it was run: (§1)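 Human liver microsomes (0.25 mg/mL) pre-incubated 0 or 30 min at 37 °C with test compound (0.03–200 µM range as printed) and 1 mM NADPH in 125 mM phosphate buffer. Testosterone (500uM) then added as CYP3A substrate, 15 min further at 37 °C. Quenched with acetonitrile, centrifuged, and 6b-hydroxytestosterone formation read by HPLC-MS/MS. IC50 averaged over at least two replicates.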

[7] = target: T1, CYP3A4; assay: Inhibition of CYP3A4 in human liver microsome at 3 uM; assay type: ADME; conditions: liver microsomes
[8] = target: T3, Renin (Homo sapiens, UniProt P00797); assay: Inhibition of human recombinant renin in presence of pH 7.4 buffer
T3 sequence (P00797 whole entry): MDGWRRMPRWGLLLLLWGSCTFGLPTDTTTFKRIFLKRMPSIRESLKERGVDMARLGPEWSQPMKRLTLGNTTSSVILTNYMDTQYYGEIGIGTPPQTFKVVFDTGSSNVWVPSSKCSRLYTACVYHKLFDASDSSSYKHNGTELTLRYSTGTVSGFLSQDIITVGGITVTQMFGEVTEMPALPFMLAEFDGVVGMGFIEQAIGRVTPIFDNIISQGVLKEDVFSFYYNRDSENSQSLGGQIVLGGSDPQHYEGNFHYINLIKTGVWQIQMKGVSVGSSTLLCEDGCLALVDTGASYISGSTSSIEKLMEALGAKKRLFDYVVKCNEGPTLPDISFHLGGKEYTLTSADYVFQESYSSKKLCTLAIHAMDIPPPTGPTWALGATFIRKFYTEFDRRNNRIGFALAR
How it was run: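 Recombinant human renin (3 pg/µL) in PBS pH 7.4 with 1 mM EDTA and 0.1% BSA, premixed with human tetradecapeptide (1–14) substrate and hydroxyquinoline sulfate. Compounds were diluted in DMSO and added, then incubated 3 h at 37 °C. AngI accumulation was measured by immunoassay. % inhibition was computed for each concentration and IC50 obtained by curve fitting. Values are the mean of at least two replicates.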

[9] = target: T3, Renin; assay: Inhibition of human recombinant renin in presence of plasma by immunoassay; assay type: cell-free
How it was run: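 Pooled frozen human citrate plasma was spiked with recombinant human renin (150 pg/mL final). Compounds at various concentrations in DMSO were added to a 7:1 mix of plasma and anti-AngI trapping antibody (final antiserum 1:50,000) in Tris/EDTA pH 7.2, then incubated 2 h at 37 °C. AngI was read by immunoassay and IC50 fitted. Values are the mean of at least two replicates.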

[10] = Oral bioavailability in Sprague-Dawley rat at 30 mg/kg; assay type: ADME, organism-based; conditions: in vivo
[11] = Clearance in Sprague-Dawley rat at 30 mg/kg, po; assay type: ADME, organism-based; design: dose 30 mg/kg, route oral; conditions: in vivo
[12] = tested on: Rattus norvegicus; assay: Volume of distribution at steady state in Sprague-Dawley rat at 30 mg/kg, po; assay type: ADME, organism-based; design: dose 30 mg/kg, route oral; conditions: in vivo
[13] = Half life in Sprague-Dawley rat at 30 mg/kg, po; assay type: ADME, organism-based; design: dose 30 mg/kg, route oral; conditions: in vivo
[14] = target: T1, CYP3A4; assay: (§2) Inhibition of CYP3A4 in human liver microsome; assay type: ADME, microsomes; conditions: human, liver microsomes; how it was run: as §1
[15] = target: T2, Cytochrome P450 3A4; assay: as §2; assay type: ADME, microsomes; how it was run: as §1
[16] = Metabolic stability in human liver microsome assessed as compound remaining at 50 uM after 1 hr; assay type: ADME; conditions: liver microsomes, read-out: Stability
[17] = Metabolic stability in human liver microsome assessed as compound remaining at 20 uM after 1 hr; assay type: ADME; conditions: liver microsomes, read-out: Stability
[18] = Oral bioavailability in Beagle dog at 3 mg/kg; assay type: ADME, organism-based, Canis lupus familiaris; conditions: in vivo
[19] = Clearance in Beagle dog at 3 mg/kg, po; assay type: ADME, organism-based, Canis lupus familiaris; design: dose 3 mg/kg, route oral; conditions: in vivo
[20] = tested on: Canis familiaris; assay: Volume of distribution at steady state in Beagle dog at 3 mg/kg, po; assay type: ADME, organism-based, Canis lupus familiaris; design: dose 3 mg/kg, route oral; conditions: in vivo
[21] = tested on: Rattus norvegicus; assay: Antihypertensive activity in double transgenic rat hypertensive model assessed as reduction in blood pressure at 3 mg/kg, po; assay type: functional
[22] = tested on: Rattus norvegicus; assay: Antihypertensive activity in double transgenic rat hypertensive model assessed as time required to reduce blood pressure at 3 mg/kg, po; assay type: functional

T1 sequence (P08684 whole entry): as the sequence (P08684 whole entry) above

Row | SMILES | IC50 shift [1] | other results
1 | COCCc1ccc(Cl)c(CN(CC2CCC2)C(=O)[C@@H](CN)Cc2ccc(OCCOc3c(Cl)cc(C)cc3Cl)cc2)c1 | 130 | –
2 | COCCCc1ccc(Cl)c(CN(C(=O)[C@@H](CN)Cc2ccc(OCCOc3c(Cl)cc(C)cc3Cl)cc2)C2CC2)c1 | 110 | half-life [2]: 17 h; CLint scaled [3]: 15 mL/min/kg; Activity [4]: 13 mmHg; Time [5]: 24 h; IC50 [6]: 120 nM; inhibition at 3 µM [7]: 7%; IC50 [8]: 0.09 nM; IC50 [9]: 2.4 nM; bioavailability [10]: 41%; CL/F [11]: 35 mL/min/kg; Vdss [12]: 12 L/kg; half-life [13]: 6 h; kinact [14]: 0.00157 s⁻¹; IC50 [15]: 14000 nM; Ki [15]: 3200 nM; remaining at 1 h, 50 µM [16]: 98%; remaining at 1 h, 20 µM [17]: 94%; bioavailability [18]: 32%; CL/F [19]: 16 mL/min/kg; Vdss [20]: 8.4 L/kg
3 | COCCc1ccc(Cl)c(CN(C(=O)[C@@H](CN)Cc2ccc(OCCOc3c(Cl)cc(C)cc3Cl)cc2)C2CC2)c1 | 110 | –
4 | Cc1cc(Cl)c(OCCOc2ccc(C[C@H](CN)C(=O)N(Cc3cc(CCCC#N)ccc3Cl)C3CC3)cc2)c(Cl)c1 | 120 | Activity [21]: 27 mmHg; Time [22]: 48 h
5 | CC(=O)N(C)Cc1ccc(Cl)c(CN(C(=O)[C@@H](CN)Cc2ccc(OCCOc3c(Cl)cc(C)cc3Cl)cc2)C2CC2)c1 | 35 | –
6 | Cc1cc(Cl)c(OCCOc2ccc(C[C@H](CN)C(=O)N(Cc3cc(CCS(C)(=O)=O)ccc3Cl)C3CC3)cc2)c(Cl)c1 | 50 | –
7 | COCCCc1cc(CN(C(=O)[C@@H](CN)Cc2ccc(OCCOc3c(Cl)cc(C)cc3Cl)cc2)C2CC2)c(Cl)cn1 | 90 | –
8 | COCCCc1cc(CN(C(=O)[C@@H](CN)Cc2ccc(OCCOc3c(Cl)cc(C)cc3Cl)cc2)C2CC2)c(Cl)c[n+]1[O-] | 70 | –
9 | COCCCc1cc(CN(C(=O)[C@@H](CN)Cc2ccc(OCCOc3c(Cl)cc(C)cc3Cl)cc2)C2CC2)c2ccccc2n1 | 120 | –
10 | Cc1cc(Cl)c(OCCOc2ccc(C[C@H](CN)C(=O)N(Cc3cc(CCCC#N)cc4cccnc34)C3CC3)cc2)c(Cl)c1 | 140 | –
11 | COCCc1ccc(Cl)c(CN(C(=O)[C@H](Cc2ccc(OCCOc3c(Cl)cc(C)cc3Cl)cc2)[C@H](C)N)C2CC2)c1 | 60 | –
12 | COCCc1ccc(Cl)c(CN(C(=O)[C@H](Cc2ccc(OCCOc3c(Cl)cc(C)cc3Cl)cc2)C(N)=O)C2CC2)c1 | 55 | –
13 | COCCc1ccc(Cl)c(CN(C(=O)CCc2ccc(OCCOc3c(Cl)cc(C)cc3Cl)cc2)C2CC2)c1 | 40 | –
14 | COCCc1ccc(Cl)c(CN(C)C(=O)[C@@H](CN)Cc2ccc(OCCOc3c(Cl)cc(C)cc3Cl)cc2)c1 | 40 | –
15 | COCCc1ccc(Cl)c(CN(C(=O)[C@@H](CN)Cc2ccc(OCCOc3c(Cl)cc(C)cc3Cl)cc2)C2CCC2)c1 | 180 | –
16 | COCCc1ccc(Cl)c(CN(CC2CC2)C(=O)[C@@H](CN)Cc2ccc(OCCOc3c(Cl)cc(C)cc3Cl)cc2)c1 | 100 | –
17 | COCCc1ccc(Cl)c(CN(C(=O)[C@@H](CN)Cc2ccccc2)C2CC2)c1 | 120 | –
18 | COCCc1ccc(Cl)c(CN(C(=O)[C@@H](CN)Cc2ccc(CCOc3c(Cl)cc(C)cc3Cl)cc2)C2CC2)c1 | 60 | –
19 | COCCc1ccc(Cl)c(CN(C[C@@H](CN)Cc2ccc(OCCOc3c(Cl)cc(C)cc3Cl)cc2)C2CC2)c1 | 5.8 | –
20 | COCCc1ccc(Cl)c(C[C@H](C[C@@H](CN)Cc2ccc(OCCOc3c(Cl)cc(C)cc3Cl)cc2)C2CC2)c1 | 3.5 | –
21 | COCCc1ccc(Cl)c(C[C@@H](C[C@@H](CN)Cc2ccc(OCCOc3c(Cl)cc(C)cc3Cl)cc2)C2CC2)c1 | 1.7 | –
22 | COCCCc1cc(CN(C(=O)[C@@H](CN)Cc2ccc(OCCOc3c(Cl)cc(C)cc3Cl)cc2)C2CC2)cc(OCCOC)c1 | 1.5 | –
23 | COCCCc1cc(CN(C(=O)[C@@H](CN)Cc2ccc(OCCOc3c(Cl)cc(C)cc3Cl)cc2)C2CC2)cc(OCCN2CCOCC2)c1 | < 1 | –
